Results published in ChEMBL document CHEMBL5104204, “Synthesis and in vitro anticancer evaluation of novel flavonoid-based amide derivatives as regulators of the PI3K/AKT signal pathway for TNBC treatment” (RSC Med Chem, 2022).
Calls of active or inactive are those of the source. No cut-off for these calls is given here.

How the values were obtained:
MDA-MB-231 [1] = assay: Inhibition of cell migration in human MDA-MB-231 cells at 0.88 uM incubated for 12 hrs by scratch wound healing assay; assay type: functional, cell-based
MDA-MB-231 [2] = assay: Inhibition of colony formation in human MDA-MB-231 cells assessed as decrease in number of colony forming cells at 0.44 to 3.52 incubated for 48 hrs by crystal violet staining based assay; assay type: functional, cell-based; conditions: DDE = dose-dependent effect
Summary of the method: (§1)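 Colony formation, MDA-MB-231: 800 cells/well, three replicate wells per group, grown 5–7 days at 37 °C, 5% CO2 until 30–50-cell clusters formed. Drug then added for 24, 48 or 72 h. Washed with cold PBS, fixed in 4% paraformaldehyde 30 min, stained with 0.5% crystal violet, imaged, colonies counted; n = 3.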

MDA-MB-231 [3] = assay: Induction of cell cycle arrest in human MDA-MB-231 cells assessed as increase in accumulation at G0/G1 phase at 0.88 to 3.52 uM incubated for 48 hrs by flow cytometry; assay type: functional, cell-based; conditions: dose 0.88-3.52 µM, DDE = dose-dependent effect
Summary of the method: (§2)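 Cell cycle of MDA-MB-231 after 48 h exposure: trypsinised and washed in PBS, about 1×10^6 cells/mL. Fixed overnight in pre-cooled 70% ethanol at 4 °C, then resuspended in PBS and filtered through 200-mesh nylon. Flow cytometry with 488 nm excitation gave G0/G1, S and G2/M percentages; n = 3, mean ± SD.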

MDA-MB-231 [4] = assay: Induction of apoptosis in human MDA-MB-231 cells assessed as necrotic cells at 2.2 uM incubated for 48 hrs AnnexinV/ propidium iodide staining based flow cytometry (Rvb= 0.54%); assay type: functional
HepG2 = assay: Antitumor activity against human HepG2 cells assessed as inhibit cell proliferation incubated for 72 hrs by CCK-8 assay; assay type: functional, cell-based; conditions: HepG2, 72 h
Summary of the method: (§3)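 CCK8 viability readout. Culture media: HCC1937, A549, HeLa and GTL-16 in RPMI 1640; MDA-MB-231, MCF-7 and HepG2 in high-glucose DMEM; all with 10% FBS and penicillin/streptomycin, 37 °C, 5% CO2. 4×10^3–6×10^3 cells/well, 24 h, then compounds in serum-free medium, 72 h at 37 °C. 10% CCK8, 2 h, OD 450/630 nm. Five wells per group; IC50 from inhibition rate; three independent experiments, mean ± SD.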

MDA-MB-231 [5] = assay: Inhibition of cell invasion in human MDA-MB-231 cells assessed as decrease in number of cells crossing microporous membrane at 0.88 to 3.52 uM incubated for 48 hrs by crystal violet staining based transwell invasion assay; assay type: functional; conditions: dose 0.88-3.52 µM, DDE = dose-dependent effect
Summary of the method: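 Transwell invasion, MDA-MB-231. Cells in serum-free medium in the upper chamber with compound; complete medium below. 48 h at 37 °C. Methanol fixation 2 h, non-invaded cells swabbed off, 0.5% crystal violet 30 min. Invaded cells photographed and counted; n = 3, mean ± SD.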

MDA-MB-231 [6] = assay: Induction of apoptosis in human MDA-MB-231 cells assessed as upregulation of Bax expression at 1 to 10 uM incubated for 48 hrs by western blot analysis; assay type: functional, cell-based; conditions: dose 1-10 µM, DDE = dose-dependent effect
MDA-MB-231 [7] = assay: Inhibition of colony formation in human MDA-MB-231 cells assessed as decrease in size of colony forming cells at 1.76 uM incubated upto 72 hrs by crystal violet staining based assay; assay type: functional, cell-based; conditions: TDE = time-dependent effect; summary of the method: as §1
MDA-MB-231 [8] = assay: Induction of apoptosis in human MDA-MB-231 cells assessed as late apoptotic cells at 2.2 uM incubated for 48 hrs AnnexinV/ propidium iodide staining based flow cytometry (Rvb= 0.40%); assay type: functional
MDA-MB-231 [9] = assay: Induction of apoptosis in human MDA-MB-231 cells assessed as half-moon, loop and ellipse shaped fragment formation at 0.88 to 3.52 uM incubated for 48 hrs by Hoechst 33258 staining based fluorescence microscopic analysis; assay type: functional, cell-based; conditions: dose 0.88-3.52 µM, DDE = dose-dependent effect
Summary of the method: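 MDA-MB-231 seeded at 2×10^5–3×10^5 per well and incubated overnight (37 °C, 5% CO2). Exposed to compound for 48 h. Fixed in methanol 30 min, then stained with Hoechst 33258 for 30 min at room temperature in the dark. Nuclear morphology scored by fluorescence microscopy; n = 3, mean ± SD.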

MDA-MB-231 [10] = assay: Induction of apoptosis in human MDA-MB-231 cells assessed as viable cells at 0.88 uM incubated for 48 hrs AnnexinV/ propidium iodide staining based flow cytometry (Rvb= 99.02%); assay type: functional; conditions: read-out: Activity
MDA-MB-231 [11] = assay: Inhibition of PI3K/AKT signalling pathway in human MDA-MB-231 cells assessed as upregulation of PTEN expression at 1 to 10 uM incubated for 48 hrs by western blot analysis; assay type: cell-based; conditions: dose 1-10 µM, DDE = dose-dependent effect
Summary of the method: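 MDA-MB-231 treated at 1, 5 and 10 μM at 37 °C, then lysed in RIPA/PMSF for 30 min at 0 °C and cleared at 14 000 × g, 4 °C. Protein quantified by BCA; 40 μg resolved by SDS-PAGE and transferred to PVDF. Blocked in 5% skim milk, primary antibody overnight at 4 °C, secondary 2 h at room temperature, chemiluminescent imaging.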

MDA-MB-231 [12] = assay: Induction of apoptosis in human MDA-MB-231 cells assessed as early apoptotic cells at 2.2 uM incubated for 48 hrs AnnexinV/ propidium iodide staining based flow cytometry (Rvb= 0.3%); assay type: functional
MDA-MB-231 [13] = assay: Induction of apoptosis in human MDA-MB-231 cells assessed as upregulation of Caspase-3 expression at 1 to 10 uM incubated for 48 hrs by western blot analysis; assay type: functional, cell-based; conditions: dose 1-10 µM, DDE = dose-dependent effect
MDA-MB-231 [14] = assay: Induction of apoptosis in human MDA-MB-231 cells assessed as early apoptotic cells at 3.52 uM incubated for 48 hrs AnnexinV/ propidium iodide staining based flow cytometry (Rvb= 0.3%); assay type: functional
MDA-MB-231 [15] = assay: Induction of apoptosis in human MDA-MB-231 cells assessed as viable cells at 2.2 uM incubated for 48 hrs AnnexinV/ propidium iodide staining based flow cytometry (Rvb= 99.02%); assay type: functional; conditions: read-out: Activity
MDA-MB-231 [16] = assay: Induction of cell cycle arrest in human MDA-MB-231 cells assessed as decrease in G2/M phase at 0.88 to 3.52 uM incubated for 48 hrs by flow cytometry; assay type: functional, cell-based; conditions: dose 0.88-3.52 µM, DDE = dose-dependent effect; summary of the method: as §2
HeLa = assay: Antitumor activity against human HeLa cells assessed as inhibit cell proliferation incubated for 72 hrs by CCK-8 assay; assay type: functional, cell-based; summary of the method: as §3
MDA-MB-231 [17] = assay: Inhibition of colony formation in human MDA-MB-231 cells assessed as decrease in number of colony forming cells at 1.76 uM incubated upto 72 hrs by crystal violet staining based assay; assay type: functional, cell-based; conditions: TDE = time-dependent effect; summary of the method: as §1
MDA-MB-231 [18] = assay: Induction of apoptosis in human MDA-MB-231 cells assessed as viable cells at 7.04 uM incubated for 48 hrs AnnexinV/ propidium iodide staining based flow cytometry (Rvb= 99.02%); assay type: functional; conditions: read-out: Activity
MDA-MB-231 [19] = assay: Induction of apoptosis in human MDA-MB-231 cells assessed as necrotic cells at 7.04 uM incubated for 48 hrs AnnexinV/ propidium iodide staining based flow cytometry (Rvb= 0.54%); assay type: functional
MDA-MB-231 [20] = assay: Induction of apoptosis in human MDA-MB-231 cells assessed as viable cells at 1.76 uM incubated for 48 hrs AnnexinV/ propidium iodide staining based flow cytometry (Rvb= 99.02%); assay type: functional; conditions: read-out: Activity
MDA-MB-231 [21] = assay: Induction of apoptosis in human MDA-MB-231 cells assessed as late apoptotic cells at 7.04 uM incubated for 48 hrs AnnexinV/ propidium iodide staining based flow cytometry (Rvb= 0.40%); assay type: functional
MDA-MB-231 [22] = assay: Antitumor activity against human MDA-MB-231 cells assessed as inhibit cell proliferation incubated for 72 hrs by CCK-8 assay; assay type: functional, cell-based; conditions: MDA-MB-231, 72 h; summary of the method: as §3

O=C(Nc1cccc(-c2oc3cc(-c4ccc(F)cc4)ccc3c(=O)c2O)c1)c1ccc(Cl)nc1
inhibition (MDA-MB-231 [1]): Active | inhibition (MDA-MB-231 [2]): Dde | Activity (MDA-MB-231 [3]): Dde | Activity (MDA-MB-231 [4]): 1.53% | IC50 (HepG2): 4.61 µM | inhibition (MDA-MB-231 [5]): Dde | Activity (MDA-MB-231 [6]): Dde | inhibition (MDA-MB-231 [7]): Tde | Activity (MDA-MB-231 [8]): 61.14% | Activity (MDA-MB-231 [9]): Dde | viability at 0.88 µM (MDA-MB-231 [10]): 74.3% | inhibition (MDA-MB-231 [11]): Dde | Activity (MDA-MB-231 [12]): 7.49% | Activity (MDA-MB-231 [13]): Dde | Activity (MDA-MB-231 [14]): 15.04% | viability at 2.2 µM (MDA-MB-231 [15]): 29.8% | Activity (MDA-MB-231 [16]): Dde | IC50 (HeLa): 4.08 µM | inhibition (MDA-MB-231 [17]): Tde | viability at 7.04 µM (MDA-MB-231 [18]): 5.68% | Activity (MDA-MB-231 [19]): 1.92% | viability at 1.76 µM (MDA-MB-231 [20]): 45.8% | Activity (MDA-MB-231 [21]): 68.54% | IC50 (MDA-MB-231 [22]): 1.76 µM
